A short description of series [1]: Cytotoxicity against mouse BA/F3 cells after 72 hrs by CellTiter-Glo or CCK-8 assay. It is filed as cell-based, BaF3. In a few lines: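 Parental BaF3 or IL-3-independent TEL-kinase BaF3 lines, made by retroviral infection and puromycin selection, grown in RPMI 1640 with 10% FBS. Cells seeded at 1–3 × 10^4 cells/mL with serial compound concentrations for 72 h. Viability read by CellTiter-Glo luminescence or CCK-8 absorbance at 450/655 nm and normalised to DMSO. GI50 obtained by triplicate testing with linear regression. Selectivity is the ratio of the two GI50 values.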
A general note: In ATP-based viability assays light output follows the ATP content of the culture.

The nature of series [2]: Oral bioavailability in Sprague-Dawley rat at 10 mg/kg. It is filed as ADME, organism-based. As to conditions: in vivo. In a few lines:
(§1)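 Male Sprague-Dawley rats, 6–8 weeks old and fasted overnight, dosed IV at 1 mg/kg or PO at 10 mg/kg. Formulation was 5% DMSO/40% PEG400/55% saline (1 mg/mL). Jugular blood collected on heparin from 1 min to 8 h (IV) or 5 min to 24 h (PO). Plasma separated by centrifugation at 2–8 °C and stored at −80 °C.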

Series [3] in a line: AUC (0 to t) in Sprague-Dawley rat at 10 mg/kg, po. It is filed as ADME, organism-based. The conditions noted are these: in vivo. In a few lines:
(§2)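 Male Sprague-Dawley rats (6–8 weeks) fasted overnight, dosed IV or orally; compound dissolved in 5% DMSO/40% PEG400/55% saline (dosing solution 1 mg/mL). Blood (~0.2 mL) from jugular vein into heparin; IV sampling 1 min–8 h, oral 5 min–24 h. Plasma separated by centrifugation at 2–8 °C, stored at −80 °C until analysis.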

Series [4] deals with EOL1. Nature of the series: Antiproliferative activity against human EOL-1 cells after 72 hrs by CellTiter-Glo or CCK-8 assay. As to conditions: EOL1, 72 h. It is filed as functional. In a few lines:
(§3)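 Cells in RPMI 1640 with 10% FBS at 37 °C, 5% CO2, seeded at 1–3 × 10^4 cells/mL with serial compound dilutions for 72 h. Viability read by CellTiter-Glo luminescence or CCK-8 absorbance (450/655 nm), normalized to DMSO control.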

Series [5] has as its system NCI-H1703. The series can be described thus: Antiproliferative activity against human NCI-H1703 cells after 72 hrs by CellTiter-Glo or CCK-8 assay. The conditions noted are these: NCI-H1703, 72 h. It is filed as functional. An outline of the steps: as §3
For series [6], the system named is NCI-H1703. The series can be described thus: Antiproliferative activity against human NCI-H1703 cells after 72 hrs in presence of PDGF-AA by CellTiter-Glo or CCK-8 assay. The format is functional. As to conditions: NCI-H1703, 72 h. In a few lines:
as §3

Series [7] is described as follows: AUC (0 to t) in Sprague-Dawley rat at 1 mg/kg, iv. It is filed as ADME, organism-based. As to conditions: in vivo. An outline of the steps:
as §2

Series [8] can be described thus: AUC (0 to infinity) in Sprague-Dawley rat at 1 mg/kg, iv. As to conditions: in vivo. It is filed as ADME, organism-based. More on the design: dose 1 mg/kg, time infinity, route intravenous. An outline of the steps:
as §2

Series [9] in a line: Tmax in Sprague-Dawley rat at 1 mg/kg, iv. The format is ADME, organism-based. As to conditions: in vivo. In a few lines:
as §1

Series [10] can be described thus: Cmax in Sprague-Dawley rat at 1 mg/kg, iv. It is filed as ADME, organism-based. More on the design: dose 1 mg/kg, route intravenous. The conditions noted are these: in vivo. An outline of the steps: as §1
Series [11] is described as follows: AUC (0 to infinity) in Sprague-Dawley rat at 10 mg/kg, po. The format is ADME, organism-based. More on the design: dose 10 mg/kg, route oral, time infinity. As to conditions: in vivo. In a few lines: as §2
Series [12] in a line: Tmax in Sprague-Dawley rat at 10 mg/kg, po. The conditions noted are these: in vivo. The format is ADME, organism-based. An outline of the steps: as §1
A short description of series [13]: Cmax in Sprague-Dawley rat at 10 mg/kg, po. The format is ADME, organism-based. More on the design: dose 10 mg/kg, route oral. The conditions noted are these: in vivo. In a few lines: as §1
Series [14] deals with EOL1. Nature of the series: Antitumor activity against human EOL-1 cells xenografted in nu/nu mouse assessed as tumor growth inhibition at 25 mg/kg/day, ip. The format is functional. The conditions noted are these: read-out: TGI. In a few lines: (§4)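 Female nu/nu mice (6 weeks) given subcutaneous right-flank injection of 5 million EOL-1 cells in PBS/Matrigel 1:1. At 200–400 mm3 tumors, randomized to groups of 6 and dosed daily i.p. for 14 days at 25, 50 or 100 mg/kg/d in 0.5% methylcellulose/0.4% Tween80. Tumor volume = W²×L/2, measured daily.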
In general terms: Xenograft models place foreign cells or tissue in a host animal.

Series [15] relates to EOL1. The series can be described thus: Antitumor activity against human EOL-1 cells xenografted in nu/nu mouse assessed as tumor growth inhibition at 50 mg/kg/day, ip. The format is functional. As to conditions: read-out: TGI. An outline of the steps: as §4
Series [16] concerns EOL1. The series can be described thus: Antitumor activity against human EOL-1 cells xenografted in nu/nu mouse assessed as tumor growth inhibition at 100 mg/kg/day, ip. The format is functional. The conditions noted are these: read-out: TGI. An outline of the steps: as §4
For series [17], the system named is Mus musculus. Nature of the series: Toxicity in nu/nu mouse xenografted with human EOL-1 cells assessed as change in body weight at 25 to 100 mg/kg/day, ip. The conditions noted are these: in vivo. It is filed as organism-based. In a few lines:
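Female nu/nu mice, 6 weeks old, implanted subcutaneously in the right flank with 5 million EOL-1 cells in PBS/Matrigel 1:1. At tumour size 200–400 mm³, mice randomised into groups of 6 and given daily IP doses of 25, 50 or 100 mg/kg in 0.5% methylcellulose/0.4% Tween80, or vehicle, for 14 days. Body weight measured daily and normalised to initial weight; mean ± SEM.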

Series [18] concerns the target T1, Platelet-derived growth factor receptor alpha (Homo sapiens, UniProt P16234). The conditions noted are these: 100 nM.
In series [19] the target is T1, Platelet-derived growth factor receptor alpha. As to conditions: NCI-H1703, 1 uM.
Series [20] shares this target. The conditions noted are these: NCI-H1703, 1 uM. This is another data set of the same source.
The target is the same in series [21]. The conditions noted are these: NCI-H1703, 1 uM. This is another data set of the same source.
Series [22] shares this target. As to conditions: 1 uM.
The target is the same in series [23]. The conditions noted are these: 1 uM. The source holds these as a separate data set.

The values that follow come from ChEMBL document CHEMBL4229344 (Eur J Med Chem, 2018).

Calls of active or inactive are those of the source. No cut-off for these calls is given here.

T1 sequence (P16234 whole entry): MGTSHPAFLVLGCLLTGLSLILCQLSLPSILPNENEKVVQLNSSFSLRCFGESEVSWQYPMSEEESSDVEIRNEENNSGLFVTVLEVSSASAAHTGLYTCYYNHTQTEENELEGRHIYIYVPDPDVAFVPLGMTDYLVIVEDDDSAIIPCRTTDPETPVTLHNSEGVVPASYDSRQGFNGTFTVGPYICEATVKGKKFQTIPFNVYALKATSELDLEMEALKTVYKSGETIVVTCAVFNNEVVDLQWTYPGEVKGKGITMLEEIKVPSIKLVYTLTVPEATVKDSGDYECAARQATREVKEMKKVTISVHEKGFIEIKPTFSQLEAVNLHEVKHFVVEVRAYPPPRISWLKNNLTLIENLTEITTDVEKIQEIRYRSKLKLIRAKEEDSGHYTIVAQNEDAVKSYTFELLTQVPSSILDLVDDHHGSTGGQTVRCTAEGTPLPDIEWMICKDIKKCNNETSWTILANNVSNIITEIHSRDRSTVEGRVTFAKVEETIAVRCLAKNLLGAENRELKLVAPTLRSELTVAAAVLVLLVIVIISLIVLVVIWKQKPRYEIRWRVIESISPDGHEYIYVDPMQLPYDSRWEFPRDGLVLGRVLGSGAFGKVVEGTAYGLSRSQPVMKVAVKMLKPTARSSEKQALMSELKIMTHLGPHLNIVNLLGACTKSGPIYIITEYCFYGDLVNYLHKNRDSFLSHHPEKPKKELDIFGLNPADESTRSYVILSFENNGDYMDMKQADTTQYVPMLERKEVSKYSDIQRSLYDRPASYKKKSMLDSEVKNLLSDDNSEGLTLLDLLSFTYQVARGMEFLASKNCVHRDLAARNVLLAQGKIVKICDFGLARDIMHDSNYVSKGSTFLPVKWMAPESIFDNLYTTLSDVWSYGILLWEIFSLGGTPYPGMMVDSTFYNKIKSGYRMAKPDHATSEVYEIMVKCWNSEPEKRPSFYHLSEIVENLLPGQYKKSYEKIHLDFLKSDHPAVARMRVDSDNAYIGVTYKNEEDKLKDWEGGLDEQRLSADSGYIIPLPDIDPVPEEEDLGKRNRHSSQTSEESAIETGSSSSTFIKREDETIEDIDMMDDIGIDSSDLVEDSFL

As for `Cc1ccc(NC(=O)c2ccc(CN3CCN(C)CC3)cc2)cc1Nc1nccc(-c2cccnc2)n1` [IMATINIB], the GI50 (commonly the concentration giving 50% growth inhibition) at 72 h in series [1] is over 10000 nM. Further, the bioavailability (commonly the share of a dose that reaches the circulation, judged against a reference dose that is usually intravenous) in series [2] is 76.5%. Also, the exposure AUC(0-t) (usually exposure summed from dosing to a finite time, without extrapolation to infinity) is 6460 ng·h/mL in series [3] and 856 ng·h/mL in series [7]. The values for the GI50 in series [4], in [5] and in series [6] were under 1 nM, 2100 nM and 230 nM, respectively. Further, the AUC(0-inf) (commonly the area under the concentration-time curve extrapolated to infinity) in [8] came out at 869 ng·h/mL; in [11], 6650 ng·h/mL. In addition, the Tmax (as a rule, the time at which the peak concentration occurs) was determined as 1.02 min in [9] and 6.67 h in series [12]. In addition, the Cmax (commonly the peak of the concentration-time curve) in [10] amounted to 547 ng/mL; in [13] it was 531 ng/mL. Also, the inhibition in vivo at 25 mg/kg/day in series [14] was 99.9%. In addition, the inhibition in vivo at 50 mg/kg/day in [15] turned out to be 100%. The inhibition in vivo at 100 mg/kg/day in series [16] was found to be 100%. Besides, in series [17], the Activity entry was “Toxic”. Also, the inhibition entry in [18] was “inactive”. The inhibition result in series [19], in [20], in series [21], in series [22] and in series [23] was “Active” each time.
